Bioassay records deposited in PubChem BioAssay by several laboratories.
H69AR inhibit = blocks growth of human H69AR lung tumor cells; actives 6% (n = 85,000); H69AR lung tumor viability, ATP luminescence, 72 h; hits give low values; AID 598; viability, % at 10 µM;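 active = viability at or below 40%; inactive = viability above 40%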;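 note: multidrug resistant small cell line overexpressing MRP-1 efflux transporter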
F-actin modifier = alters cytoskeleton assembly in HUVEC cells; HUVEC TNFa F-actin phalloidin imaging, high content; inhibition, % at 2 µM; actives 0.18% (n = 91,000);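 active = inhibition above the batch mean plus 3 SD and confirmed as a hit by visual image inspection, cut at about 30% in these data, passing the limit was not always enough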
Lung fibro prol = blocks proliferation of human lung fibroblasts. LL 47 human lung fibroblast viability, ATP luminescence; hits give low values. viability, % at 10 µM. actives 1.1% (n = 85,000). AID 719;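 active = viability at or below 50% in the single dose screen; inactive = viability above 50%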;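 note: compound exposure lasted 72 h before the ATP readout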
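Signal: luminescent ATP detection, CellTiter-Glo; assay system: LL 47 human lung fibroblasts; input: 1,150 cells/well; incubation: overnight cell rest, 72 h compound treatment at 37 °C; measure: % viability versus median cells-only luminescence; medium: IMEM growth medium with 15% fetal bovine serum; dosing: compound addition at 0.1% DMSO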
PTK2B oligo ant = antagonists of human Pyk2 oligomerization; Q293 cells, Pyk2 FERM NanoBiT luminescence; hits give low values; z-score (the deposit names both 25 µM and 10 µM); actives 0.83% (n = 99,000);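 active = Z-score of -3 or lower, scaled per plate to the spread of control and sample wells; inactive = z-score above -3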;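 note: negative z-score means lost luminescence so less FERM oligomerization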
HUVEC prolif 384 = blocks proliferation of human endothelial cells; actives 1.1% (n = 86,000); viability, % at 10 µM (by protocol); AID 648; HUVEC proliferation, CellTiter-Glo luminescence, 72 h; hits give low values;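 active = viability at or below 30%; inactive = viability above 30%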
Jurkat viability = cytotoxic compounds reducing Jurkat cell viability. actives 1.2% (n = 56,000). inhibition, % at 4 µM. Jurkat E6.1 viability, ATP luminescence, 48 h;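 active = inhibition above the mean inhibition of all tested compounds plus 3 SD, cut at about 28% in these data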
Large screens that a line does not name were inactive. Shown are actives, neighbours in structure and some others; about 6% of the full set was active somewhere.

COc1ccc(C2=Nn3c(nnc3-c3ccco3)SC2)cc1	H69AR inhibit 20 (no result: Jurkat viability)
COc1ccc(-c2cn3c(C)c(C(=O)Nc4ccncc4)sc3n2)cc1	none (no result: PTK2B oligo ant)
Cc1cc(C)cc(OC(=O)CS(=O)c2ccc(C(F)(F)F)cc2[N+](=O)[O-])c1 (centres undefined)	H69AR inhibit 15.1, HUVEC prolif 384 64.4 (no result: Jurkat viability)
CN(C)c1ccc(C(=O)n2nnc3ccccc32)cc1	none (no result: Jurkat viability)
Cc1ccccc1Cn1ccc(NC(=O)c2cnn3c(C(F)(F)F)cc(-c4ccco4)nc23)n1	H69AR inhibit 34
COc1cc(C2Sc3ccccc3NC3=C2C(=O)OC3)cc(OC)c1OC (centres undefined)	H69AR inhibit 14 (no result: Jurkat viability)
Cc1ccccc1C(=O)N1CCN(c2ccccn2)CC1	none (no result: Jurkat viability)
CC(=O)n1nc(-c2ccc(Cl)cc2)nc1NCc1ccco1	H69AR inhibit 33 (no result: Jurkat viability)
O=C(O)C1CC(O)CN1C(=O)c1ccco1 (centres undefined)	none (no result: H69AR inhibit, Lung fibro prol, HUVEC prolif 384, Jurkat viability)
CCCCOC(=O)n1c(=O)oc2ccccc21	none
CC1CCN(C(=O)CSc2ccc3nnc(-c4ccccc4)n3n2)CC1	none (no result: F-actin modifier, PTK2B oligo ant)
C=C(C)COc1ccc(-c2[nH]ncc2-c2ccc(OC)c(OC)c2)c(O)c1	Lung fibro prol 46, Jurkat viability 65 (no result: H69AR inhibit)
CN(C)CCCNS(=O)(=O)c1cc(Cl)ccc1Cl	none
CCn1c(NC(=O)c2cccs2)nc2ccccc21	H69AR inhibit 33
CCOc1ccc2[nH]c(=O)c(CN(Cc3cccs3)Cc3nnnn3C(C)(C)CC)cc2c1	H69AR inhibit 28
COc1ccc(S(=O)(=O)C(C#N)c2nc3ccccc3nc2N2CCC(C)CC2)cc1 (centres undefined)	none (no result: F-actin modifier, PTK2B oligo ant, Jurkat viability)
Cc1ccc(C)c(N2CCN(S(=O)(=O)c3ccc4c(c3)OCCO4)CC2)c1	PTK2B oligo ant -3.9
Cc1onc(-c2ccccc2)c1C(=O)Nc1cc(C(F)(F)F)ccc1N1CCOCC1	H69AR inhibit 23, Lung fibro prol 48, Jurkat viability 87
Cc1ccc(S(=O)(=O)/N=C(\CN2CCOCC2)N2CCCC2)cc1	none
CCCn1c(NC(=O)c2ccc(Cl)c(S(=O)(=O)N3CCCC3)c2)nc2ccccc21	H69AR inhibit 10.0
COC(=O)c1ccc(CSc2ncnc3c2nnn3-c2ccc(F)cc2)o1	none
COc1cccc(-n2nnc3c(=O)n(Cc4ccc(F)cc4)cnc32)c1	none (no result: Jurkat viability)
COc1ccc(SCc2noc(C(=O)NC(C)C)c2C(=O)O)cc1	none (no result: H69AR inhibit, Lung fibro prol, PTK2B oligo ant, HUVEC prolif 384, Jurkat viability)
Cc1ccc2cccc(NC(=O)c3ccc(Br)o3)c2n1	none (no result: H69AR inhibit)
O=C(c1cc(-c2cccnc2)nc2ccc(Br)cc12)N1CCN(c2ncccn2)CC1	H69AR inhibit 5.3 (no result: F-actin modifier)
CCOC(=O)c1c(NC(=O)Cn2nnc3ccccc32)sc2c1CCC(C)C2 (centres undefined)	none
Cc1ccc2nc(-c3ccc(NC(=O)C4CCCO4)cc3)[nH]c2c1 (centres undefined)	none (no result: Jurkat viability)
CCCC(C)c1nnc(NC(=O)C2CCCO2)s1 (centres undefined)	none
CCCOc1ccc(C(=O)N2CCN(c3ccc(N)cc3Cl)CC2)cc1	PTK2B oligo ant -3.9
COc1ccc(N2CCN(CCCNC(=O)c3cc4sccc4n3C)CC2)cc1	H69AR inhibit 30
CN(C)CCCNS(=O)(=O)c1ccc(N2CCC(c3ccc(Cl)cc3)=N2)cc1	H69AR inhibit 0.5, Lung fibro prol 1.6, HUVEC prolif 384 3.2 (no result: F-actin modifier, PTK2B oligo ant, Jurkat viability)
CCCCOCP(=O)(CC)COCCCC	none (no result: Jurkat viability)
O=c1oc2ccccc2n1CSC1=NCCS1	H69AR inhibit 20.6
CCOC(=O)C1CCN(C(=O)c2sc3nc(-c4ccc(F)cc4)cn3c2C)CC1	H69AR inhibit 35
Cc1cccc(N(C(=O)c2csnn2)C(C(=O)NC(C)(C)C)c2cccs2)c1 (centres undefined)	none (no result: H69AR inhibit, Lung fibro prol, HUVEC prolif 384, Jurkat viability)
CC(C)CC(=O)Nc1ccccc1-c1nnn(CC(=O)N2CCOCC2)n1	none
CCCOc1nc(N)c(C#N)c(-c2ccccc2F)c1C#N	PTK2B oligo ant -3.1
COc1ccc(-c2nc3c(c(=O)n(C)c(=O)n3C)n2CC2CC(c3ccccc3)=NO2)cc1OC (centres undefined)	H69AR inhibit 6.3
Cc1ccccc1OCC(=O)Nc1sc(C(=O)Nc2cccc(C)c2C)c(C)c1C#N	none (no result: H69AR inhibit, Lung fibro prol, HUVEC prolif 384, Jurkat viability)
CC(Oc1ccc(Cl)cc1Cl)C(=O)Nc1ccncc1 (centres undefined)	H69AR inhibit 34.2, Jurkat viability 44.5
COc1cccc(-c2nnc(Nc3nc4c(F)cccc4s3)o2)c1	HUVEC prolif 384 16
CC(Cc1cccs1)NC(=O)Nc1ccc(Cl)cc1 (centres undefined)	none (no result: H69AR inhibit, Lung fibro prol, HUVEC prolif 384, Jurkat viability)
COc1cc2c(cc1OC)C1(Nc3c-2c(-c2ccccc2)nn3-c2ccccc2)C(=O)Nc2ccccc21 (centres undefined)	PTK2B oligo ant -3.2 (no result: Jurkat viability)
CN1CCN(c2ccccc2NC(=O)COc2ccccc2)CC1	none (no result: Jurkat viability)
c1cncc(-c2nn3c(-c4ccncc4)nnc3s2)c1	none (no result: F-actin modifier, PTK2B oligo ant)
CCn1c(SCC(=O)c2[nH]c(C)c(C(C)=O)c2C)nnc1-c1ccccc1	none (no result: Jurkat viability)
COc1ccc(CN(C(=O)c2cccs2)C(C(=O)NC2CCCCC2)c2ccc3ncccc3c2)cc1 (centres undefined)	PTK2B oligo ant -3.1 (no result: H69AR inhibit, Lung fibro prol, HUVEC prolif 384, Jurkat viability)
Cn1c(/C(C#N)=C(\O)COc2ccc3ccccc3c2)nc2ccccc21	H69AR inhibit 12 (no result: F-actin modifier)
CN(C)CCCNc1oc(-c2cccc(Cl)c2)nc1C#N	none
CCCCN1CCc2c1nc1ccc(Br)cc1c2N	Lung fibro prol 28, HUVEC prolif 384 13 (no result: Jurkat viability)
Cc1ccccc1N1CCN(C(=O)CCN2C(=O)c3ccccc3C2=O)CC1	none (no result: H69AR inhibit, Lung fibro prol, HUVEC prolif 384, Jurkat viability)
COc1ccc(OCc2nnc3n2N=C(c2ccc(C)cc2)CS3)cc1	none (no result: F-actin modifier, PTK2B oligo ant)
CC1(C)Nc2ccccc2N(CC(=O)N2CCCCC2)C1=O	none (no result: H69AR inhibit, Lung fibro prol, HUVEC prolif 384)
O=C(Nc1ccc(-c2nc3cc(Cl)ccc3o2)cc1)C1CCCO1 (centres undefined)	H69AR inhibit 33 (no result: Jurkat viability)
CC(=O)N1CCN(c2ccccc2NC(=O)COc2cc(C)ccc2C(C)C)CC1	H69AR inhibit 35
COC(=O)c1cc2nc(-c3ccccc3)cc(C)n2n1	none (no result: F-actin modifier)
CCOc1cccc2cc(-c3nnc(-c4ccccc4)o3)c(=O)oc12	none (no result: H69AR inhibit, F-actin modifier, Lung fibro prol, PTK2B oligo ant, HUVEC prolif 384)
COc1ccc(Cn2c(CCC(=O)NCc3ccco3)nc3cccnc32)cc1	none
COc1ccc(-c2nnc(SCC(=O)NCc3cccs3)n2C(C)C)cc1	none (no result: Jurkat viability)
CCn1c(NC(=O)Nc2ccccc2OC)nc2ccccc21	H69AR inhibit 36 (no result: F-actin modifier, Jurkat viability)
CCCC(=O)NC(c1ccco1)c1cc(Cl)c2cccnc2c1O (centres undefined)	H69AR inhibit 0.9, Lung fibro prol 3.1, HUVEC prolif 384 12
CC1(C)Cc2c(sc3nc(SCC#N)n(C4CCCCC4)c(=O)c23)CO1	none (no result: F-actin modifier, PTK2B oligo ant, Jurkat viability)
NC(=O)C1CCN(C(=O)C2CCN(S(=O)(=O)c3ccccc3)CC2)CC1	none (no result: PTK2B oligo ant)
CCCCOc1ccc(C(=O)Nc2ccncc2)cc1	Jurkat viability 91
CCCn1nc([N+](=O)[O-])c(C(C#N)c2nc3ccccc3s2)c(Cl)c1=O (centres undefined)	PTK2B oligo ant -3.2 (no result: H69AR inhibit, Lung fibro prol, HUVEC prolif 384, Jurkat viability)
O=C(Nc1ccc(SC(F)F)cc1)C1=COCCO1	none (no result: H69AR inhibit, Lung fibro prol, HUVEC prolif 384, Jurkat viability)
